Assay results as given in ChEMBL document CHEMBL3352814, “Design, synthesis and biological evaluation of biphenylamide derivatives as Hsp90 C-terminal inhibitors” (Eur J Med Chem, 2015).
The source made the active and inactive calls. The rule behind the calls is not given here.

Assays:
[1] = Antiproliferative activity against human SKBR3 cells after 72 hrs by MTS/PMS assay; assay type: functional, cell-based; details: SK-BR-3, 72 h
Summary of the method: (§1)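 Cells kept in 1:1 Advanced DMEM/F12 with non-essential amino acids, 2 mM L-glutamine, penicillin/streptomycin and 10% FBS at 37 °C, 5% CO2. Seeded 2000 cells/well, attached overnight, then given compound at varying concentrations in DMSO (1% final) for 72 h. Viable cells read by MTS/PMS. Normalised to 1% DMSO wells as 100% proliferation. IC50 from separate experiments run in triplicate.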

[2] = tested on: MCF7; assay: Antiproliferative activity against human MCF7 cells after 72 hrs by MTS/PMS assay; assay type: functional, cell-based; details: MCF7, 72 h; summary of the method: as §1
[3] = target: T1, Heat shock protein HSP90 (Homo sapiens) (UniProt P07900+P08238); assay: Inhibition of HSP90 in human MCF7 cells assessed as induction of Akt protein degradation at 0.5 to 5 times antiproliferative IC50 level after 24 hrs by Western blotting method; assay type: cell-based
Summary of the method: (§2)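 MCF-7 cells, grown as for proliferation, treated 24 h with compound in DMSO (1% final). Geldanamycin 0.5 μM and DMSO served as controls. Lysis in cold RIPA with 1 mM PMSF, 2 mM orthovanadate and protease inhibitors, 1 h on ice, then cleared at 14000g, 10 min, 4 °C. BCA protein assay; 20 μg protein run reducing, blotted to nitrocellulose, probed with client antibodies, HRP chemiluminescence. High and low doses were 5-fold and 0.5-fold the antiproliferative value.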

[4] = target: T1, Heat shock protein HSP90 (Homo sapiens); assay: Inhibition of HSP90 in human MCF7 cells assessed as induction of Her2 protein degradation at 0.5 to 5 times antiproliferative IC50 level after 24 hrs by Western blotting method; assay type: cell-based; summary of the method: as §2
[5] = target: T1, Heat shock protein HSP90 (Homo sapiens); assay: Inhibition of HSP90 in human MCF7 cells assessed as induction of Raf protein degradation at 0.5 to 5 times antiproliferative IC50 level after 24 hrs by Western blotting method; assay type: cell-based; summary of the method: as §2

| Compound | IC50 [1] | IC50 [2] | inhibition [3] | inhibition [4] | inhibition [5] |
| --- | --- | --- | --- | --- | --- |
| Cc1ccc(C(=O)Nc2ccc(-c3ccc(OC4CCN(C)CC4)cc3)cc2)cc1I | 930 nM | 1170 nM |  |  |  |
| CN1CCC(Oc2ccc(-c3ccc(NC(=O)c4cccc(Cl)c4)cc3)cc2)CC1 | 1940 nM | 2830 nM |  |  |  |
| CN1CCC(Oc2ccc(-c3ccc(NC(=O)c4cnc5ccccc5c4)cc3)cc2)CC1 | 2420 nM | 2760 nM |  |  |  |
| COc1cccc(C(=O)Nc2ccc(-c3ccc(OC4CCN(C)CC4)cc3)cc2)c1 | 2870 nM | 5310 nM |  |  |  |
| COc1ccc(C(=O)Nc2ccc(-c3ccc(OC4CCN(C)CC4)cc3)cc2)cc1 | 490 nM | 650 nM | Active | Active | Active |
| CN1CCC(Oc2ccc(-c3ccc(NC(=O)c4ccc5ncccc5c4)cc3)cc2)CC1 | 1310 nM | 2070 nM |  |  |  |
| COc1ccc(C(=O)Nc2ccc(-c3ccc(OC4CCN(C)CC4)cc3)cc2)cc1-c1cccc(N)c1 | 1520 nM | 1670 nM |  |  |  |
| CN1CCC(Oc2ccc(-c3ccc(NC(=O)c4cc5ccccc5[nH]4)cc3)cc2)CC1 | 640 nM | 580 nM | Active | Active | Active |
| COc1cccc(-c2cc(C(=O)Nc3ccc(-c4ccc(OC5CCN(C)CC5)nc4)cc3)ccc2OC)c1 | 1670 nM | 1560 nM |  |  |  |
| CN1CCC(Oc2ccc(-c3ccc(NC(=O)c4ccc(Br)cc4)cc3)cc2)CC1 | 520 nM | 520 nM | inactive | inactive | inactive |
| COc1cccc(-c2cc(C(=O)Nc3ccc(-c4ccc(OC5CCN(C)CC5)c(N)c4)cc3)ccc2OC)c1 | 2230 nM | 5950 nM |  |  |  |
| COc1ccc(C(=O)Nc2ccc(-c3ccc(OC4CCN(C)CC4)cc3)cc2)cc1-c1ccc(O)cc1 | 130 nM | 500 nM |  |  |  |
| CC(=O)Oc1ccc(C(=O)Nc2ccc(-c3ccc(OC4CCN(C)CC4)cc3)cc2)cc1CC=C(C)C | 1820 nM | 1370 nM |  |  |  |
| COc1cccc(-c2cc(C(=O)Nc3ccc(-c4ccc(OC5CCN(C)CC5)cc4OC)cc3)ccc2OC)c1 | 1410 nM | 1350 nM |  |  |  |
| CC(C)=CCc1cc(NC(=O)Nc2cc3ccc(OC4CCN(C)CC4)c(C)c3oc2=O)ccc1O | 390 nM | 370 nM |  |  |  |
| COc1cccc(-c2cc(C(=O)Nc3ccc(-c4ccc(OC5CCN(C)CC5)cc4)cn3)ccc2OC)c1 | 1070 nM | 1150 nM |  |  |  |
| COc1cccc(-c2cc(C(=O)Nc3ccc(-c4ccc(OC5CCN(C)CC5)cc4)c(Cl)c3)ccc2OC)c1 | 2210 nM | 3440 nM |  |  |  |
| COc1cccc(-c2cc(C(=O)Nc3ccc(-c4ccc(OC5CCN(C)CC5)c(OC)c4)cc3)ccc2OC)c1 | 680 nM | 1320 nM |  |  |  |
| COc1ccc(C(=O)Nc2ccc(-c3ccc(OC4CCN(C)CC4)cc3)cc2)cc1-c1ccc(Cl)cc1 | 1060 nM | 820 nM |  |  |  |
| COc1cccc(-c2cc(C(=O)Nc3ccc(-c4ccc(OC5CCN(C)CC5)cc4)cc3[N+](=O)[O-])ccc2OC)c1 | 3400 nM | 1150 nM |  |  |  |
| COc1ccc(-c2cc(C(=O)Nc3ccc(-c4ccc(OC5CCN(C)CC5)cc4)cc3)ccc2OC)cc1 | 630 nM | 790 nM |  |  |  |

| Compound | IC50 [1] | IC50 [2] | inhibition [3] | inhibition [4] | inhibition [5] |
| --- | --- | --- | --- | --- | --- |
| CN1CCC(Oc2ccc(-c3ccc(NC(=O)c4cc5ccccc5s4)cc3)cc2)CC1 | 1320 nM | 2010 nM |  |  |  |
| CN1CCC(Oc2ccc(-c3ccc(NC(=O)c4ccc(Cl)cc4Cl)cc3)cc2)CC1 | 800 nM | 1370 nM |  |  |  |
| COc1ccc(C(=O)Nc2ccc(-c3ccc(OC4CCN(C)CC4)cc3)cc2)cc1-c1cccc(O)c1 | 1560 nM | 1080 nM |  |  |  |
| COc1cccc(-c2cc(C(=O)Nc3ccc(-c4ccc(OC5CCN(C)CC5)cc4)c(OC)c3)ccc2OC)c1 | 900 nM | 1500 nM |  |  |  |
| COc1cccc(-c2cc(C(=O)Nc3ccc(-c4ccc(OC5CCN(C)CC5)c(Cl)c4)cc3)ccc2OC)c1 | 1840 nM | 1480 nM |  |  |  |
| Cc1cc(C(=O)Nc2ccc(-c3ccc(OC4CCN(C)CC4)cc3)cc2)ccc1Cl | 1110 nM | 1030 nM |  |  |  |
| Cc1ccc(C(=O)Nc2ccc(-c3ccc(OC4CCN(C)CC4)cc3)cc2)cc1Br | 2800 nM | 3350 nM |  |  |  |
| COc1cccc(-c2cc(C(=O)Nc3ccc(-c4ccc(OC5CCN(C)CC5)cc4C)cc3)ccc2OC)c1 | 1180 nM | 1210 nM |  |  |  |
| CN1CCC(Oc2ccc(-c3ccc(NC(=O)c4ccc(Cl)c(Cl)c4)cc3)cc2)CC1 | 1200 nM | 1600 nM |  |  |  |
| COc1cccc(-c2cc(C(=O)Nc3ccc(-c4ccc(OC5CCN(C)CC5)cc4)cc3Cl)ccc2OC)c1 | 4290 nM | 1800 nM |  |  |  |
| COc1cccc(-c2cc(C(=O)Nc3cccc(-c4ccc(OC5CCN(C)CC5)cc4)c3)ccc2OC)c1 | 3650 nM | 1250 nM |  |  |  |
| CN1CCC(Oc2ccc(-c3ccc(NC(=O)c4ccc(C(C)(C)C)cc4)cc3)cc2)CC1 | 1260 nM | 1080 nM |  |  |  |
| COc1cccc(-c2cc(C(=O)Nc3ccc(-c4ccc(OC5CCN(C)CC5)cc4)c(N)c3)ccc2OC)c1 | 3900 nM | 2070 nM |  |  |  |
| COc1cccc(-c2cc(C(=O)Nc3ccc(-c4ccc(OC5CCN(C)CC5)cc4N)cc3)ccc2OC)c1 | 2130 nM | 1760 nM |  |  |  |
| COc1cccc(-c2cc(C(=O)Nc3ccc(-c4ccc(OC5CCN(C)CC5)cc4)c(C)c3)ccc2OC)c1 | 970 nM | 1570 nM |  |  |  |
| Cc1ccc(C(=O)Nc2ccc(-c3ccc(OC4CCN(C)CC4)cc3)cc2)cc1Cl | 1960 nM | 2280 nM |  |  |  |
| COc1cccc(-c2cc(C(=O)Nc3ccc(-c4ccc(OC5CCN(C)CC5)cc4)cc3C)ccc2OC)c1 | 2470 nM | 1430 nM |  |  |  |
| COc1cccc(-c2cc(C(=O)Nc3ccc(-c4ccc(OC5CCN(C)CC5)cc4)c([N+](=O)[O-])c3)ccc2OC)c1 | 2480 nM | 3320 nM |  |  |  |
| COc1cccc(-c2cc(C(=O)Nc3ccc(-c4ccc(OC5CCN(C)CC5)cn4)cc3)ccc2OC)c1 | 1910 nM | 1300 nM |  |  |  |
| COc1cccc(-c2cc(C(=O)Nc3ccc(-c4ccc(OC5CCN(C)CC5)cc4Cl)cc3)ccc2OC)c1 | 1280 nM | 1480 nM |  |  |  |
| Cc1ccc(C(=O)Nc2ccc(-c3ccc(OC4CCN(C)CC4)cc3)cc2)cc1 | 980 nM | 1270 nM |  |  |  |

| Compound | IC50 [1] | IC50 [2] | inhibition [3] | inhibition [4] | inhibition [5] |
| --- | --- | --- | --- | --- | --- |
| CN1CCC(Oc2ccc(-c3ccc(NC(=O)c4ccc(-c5ccccc5)cc4)cc3)cc2)CC1 | 4590 nM | 4440 nM |  |  |  |
| CN1CCC(Oc2ccc(-c3ccc(NC(=O)c4ccccc4-c4ccccc4)cc3)cc2)CC1 | 6260 nM | 6670 nM |  |  |  |
| CC(=O)Oc1ccc(C(=O)Nc2cccc(-c3ccc(OC4CCN(C)CC4)cc3)c2)cc1CC=C(C)C | 3470 nM | 2710 nM |  |  |  |
| COc1ccc(C(=O)Nc2ccc(-c3ccc(OC4CCN(C)CC4)cc3)cc2)cc1-c1cccc(NC(C)=O)c1 | 3370 nM | 1430 nM |  |  |  |
| COc1cccc(-c2cc(C(=O)Nc3ccc(-c4ccc(OC5CCN(C)CC5)cc4[N+](=O)[O-])cc3)ccc2OC)c1 | 1180 nM | 1300 nM |  |  |  |
| COc1cccc(-c2cc(C(=O)Nc3ccc(-c4ccc(OC5CCN(C)CC5)cc4)cc3OC)ccc2OC)c1 | 3920 nM | 1220 nM |  |  |  |
| COc1cccc(-c2cc(C(=O)Nc3ccc(-c4ccc(OC5CCN(C)CC5)c(C)c4)cc3)ccc2OC)c1 | 830 nM | 1690 nM |  |  |  |
| CN1CCC(Oc2ccc(-c3ccc(NC(=O)c4ccccc4)cc3)cc2)CC1 | 4130 nM | 3950 nM |  |  |  |
| COc1cccc(-c2cccc(C(=O)Nc3ccc(-c4ccc(OC5CCN(C)CC5)cc4)cc3)c2)c1 | 810 nM | 1020 nM |  |  |  |
| COc1ccc(C(=O)Nc2ccc(-c3ccc(OC4CCN(C)CC4)cc3)cc2)cc1-c1cccc(OC(C)=O)c1 | 270 nM | 620 nM |  |  |  |
| COc1cccc(-c2cc(C(=O)Nc3ccc(-c4ccc(OC5CCN(C)CC5)cc4)cc3NC(C)=O)ccc2OC)c1 | 3510 nM | 1660 nM |  |  |  |
| CN1CCC(Oc2ccc(-c3ccc(NC(=O)c4cc(Cl)cc(Cl)c4)cc3)cc2)CC1 | 810 nM | 1680 nM |  |  |  |
| COc1cccc(-c2cc(C(=O)Nc3ccc(-c4ccc(OC5CCN(C)CC5)c(NC(C)=O)c4)cc3)ccc2OC)c1 | 2660 nM | 1840 nM |  |  |  |
| COc1cccc(-c2cc(C(=O)Nc3ccc(-c4ccc(OC5CCN(C)CC5)c([N+](=O)[O-])c4)cc3)ccc2OC)c1 | 2070 nM | 1230 nM |  |  |  |
| COc1ccc(C(=O)Nc2ccc(-c3ccc(OC4CCN(C)CC4)cc3)cc2)cc1-c1cccc([N+](=O)[O-])c1 | 400 nM | 1090 nM |  |  |  |
| CC(=O)Oc1ccc(C(=O)Nc2cccc(-c3cccc(OC4CCN(C)CC4)c3)c2)cc1CC=C(C)C | 1760 nM | 1700 nM |  |  |  |
| COc1cccc(-c2cc(C(=O)Nc3ccc(-c4ccc(OC5CCN(C)CC5)cc4)c(NC(C)=O)c3)ccc2OC)c1 | 2520 nM | 4660 nM |  |  |  |
| COc1cccc(-c2cc(C(=O)Nc3ccc(-c4ccc(OC5CCN(C)CC5)cc4NC(C)=O)cc3)ccc2OC)c1 | 3390 nM | 1360 nM |  |  |  |
| COc1cccc(-c2cc(C(=O)Nc3ccc(-c4ccc(OC5CCN(C)CC5)cc4)nc3)ccc2OC)c1 | 1210 nM | 1020 nM |  |  |  |
| COc1cccc(-c2cc(C(=O)Nc3ccc(-c4ccc(OC5CCN(C)CC5)cc4)cc3N)ccc2OC)c1 | 3210 nM | 2250 nM |  |  |  |
